Compounds with a hit are over-represented: about 2.1% of the library has one in this group of screens.
GRK2 aptamer HTS – human GRK2 inhibition via aptamer displacement | P25098 | bead flow cytometry, FAM-aptamer displacement from GRK2 | inhibition of aptamer binding, % at 10 µM | 0.59% of 330,000 active | AID 488847;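 active = inhibition of aptamer binding above 40%, roughly 3 SD of noise, on plates passing a quality check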;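 note: median bead fluorescence of bound FAM aptamer so fluorescent compounds give negative values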
Scp-1 inhibitor – inhibitors of human Scp-1 phosphatase | Recombinant Scp1, phosphopeptide, malachite green phosphate absorbance | inhibition, % at 20 µM | 0.88% of 340,000 active | AID 493091;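 active = inhibition above about 50% at 20 µM, limit read from the data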;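 note: plate controls were DMSO wells with enzyme for no effect and wells lacking enzyme for full effect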
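Incubation: 45 min enzyme reaction at room temperature / System: truncated SCP-1 phosphatase (76-261aa) / Reagent: Phospho 17-mer peptide substrate / Buffer or medium: Acidic Tris acetate buffer with magnesium and detergent / Signal: absorbance at 630 nm / Doses: one concentration, 20 µM, with 1.0% DMSO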
SUMO1 PPI mod – SUMO1-SIM interaction modulation. SUMO1 binding to a labelled peptide, TR-FRET, 1 h. inhibition, % at 20 µM. 0.33% of 360,000 active; in the data active = inhibition above about 37%
DNMT1 block – DNMT1 (human) enzyme inhibition; inhibition (reported as % activation of signal), % at 10 µM; 0.83% of 360,000 active; P26358; DNMT1 molecular beacon, Hinp1I cleavage, fluorescence; in the data active = inhibition above about 50%
Target sequence (P26358 504-1616 limits assumed): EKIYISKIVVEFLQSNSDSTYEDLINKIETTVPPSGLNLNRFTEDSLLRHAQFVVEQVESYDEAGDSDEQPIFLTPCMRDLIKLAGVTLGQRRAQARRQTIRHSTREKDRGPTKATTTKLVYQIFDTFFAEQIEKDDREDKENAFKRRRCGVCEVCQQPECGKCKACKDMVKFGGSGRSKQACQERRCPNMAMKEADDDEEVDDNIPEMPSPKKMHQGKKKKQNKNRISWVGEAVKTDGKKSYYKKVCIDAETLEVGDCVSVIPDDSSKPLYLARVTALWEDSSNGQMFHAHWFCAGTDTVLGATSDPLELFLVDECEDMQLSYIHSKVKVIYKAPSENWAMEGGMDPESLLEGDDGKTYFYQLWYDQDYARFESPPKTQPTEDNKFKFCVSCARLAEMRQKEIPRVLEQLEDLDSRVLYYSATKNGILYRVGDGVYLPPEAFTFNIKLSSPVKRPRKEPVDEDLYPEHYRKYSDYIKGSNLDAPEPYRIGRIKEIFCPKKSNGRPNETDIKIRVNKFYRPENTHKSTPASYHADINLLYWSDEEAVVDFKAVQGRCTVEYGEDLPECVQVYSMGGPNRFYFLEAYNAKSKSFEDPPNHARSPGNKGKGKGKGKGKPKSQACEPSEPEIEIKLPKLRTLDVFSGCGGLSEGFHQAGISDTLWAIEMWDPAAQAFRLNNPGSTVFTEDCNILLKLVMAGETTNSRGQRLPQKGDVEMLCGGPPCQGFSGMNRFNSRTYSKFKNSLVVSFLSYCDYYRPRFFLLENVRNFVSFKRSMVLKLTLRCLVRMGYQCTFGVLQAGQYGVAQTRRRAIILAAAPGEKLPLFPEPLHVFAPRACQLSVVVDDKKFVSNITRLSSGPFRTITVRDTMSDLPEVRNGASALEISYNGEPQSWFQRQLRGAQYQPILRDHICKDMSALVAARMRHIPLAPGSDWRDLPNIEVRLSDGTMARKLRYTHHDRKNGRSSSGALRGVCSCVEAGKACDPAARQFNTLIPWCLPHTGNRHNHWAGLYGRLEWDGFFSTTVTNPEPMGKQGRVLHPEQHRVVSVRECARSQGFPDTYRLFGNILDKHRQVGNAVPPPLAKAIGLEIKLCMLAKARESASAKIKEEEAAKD
STEP block – blocks human striatal-enriched tyrosine phosphatase; P54829; recombinant STEP, OMFP fluorogenic substrate, fluorescence; inhibition, % at 20 µM; 0.25% of 360,000 active;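 active = inhibition at 20 µM, scaled per plate between control wells, above about 37%, limit read from the data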;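 note: 0% = DMSO with enzyme and substrate and 100% = substrate only without enzyme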
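Also added – OMFP at 25 µM · Test system – STEP tyrosine phosphatase · Technique – FITC-channel fluorescence of OMFP product · Schedule – 20 min at room temperature, dark · Evaluation – control-normalized % inhibition with plate pattern correction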
LMPTP block – LMPTP (human) inhibition; inhibition, % at 20 µM; 0.22% of 360,000 active; recombinant LMPTP-A, OMFP fluorogenic substrate, fluorescence intensity;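 active = compounds that cut the enzyme signal by at least half of the control window in the single-dose screen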;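 note: plate controls were DMSO wells with enzyme plus substrate for no effect and substrate without enzyme for full effect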
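test system = LMPTP-A | amount = 0.625 nM LMPTP-A final | reagent = fluorogenic phosphatase substrate OMFP at 400 µM final | incubation = 50 min at room temperature | benchmarks = no-enzyme low control, uninhibited high control | medium = Bis-Tris pH 6.0, DTT, detergent | signal = fluorescence intensity of OMFP turnover product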
* = called active by the depositor.

What do the screens show for `CC[N+](CC)(CC)CCOc1cccc(OCC[N+](CC)(CC)CC)c1OCC[N+](CC)(CC)CC`?
GRK2 aptamer HTS: 3; Scp-1 inhibitor: 96*; SUMO1 PPI mod: -13; DNMT1 block: -2; STEP block: 0; LMPTP block: -6

Results for CC(C)OC(=O)c1ccc(NC(=O)Cn2c(-c3nonc3N)nc3ccccc32)cc1 ?
GRK2 aptamer HTS: 3; Scp-1 inhibitor: -5; SUMO1 PPI mod: 43*; DNMT1 block: -9; STEP block: 6; LMPTP block: 3

What do the screens show for `CCCCN(C(=O)c1cccc(S(=O)(=O)N2CCCC2)c1)c1c(N)n(CCC)c(=O)[nH]c1=O`?
GRK2 aptamer HTS: 0; Scp-1 inhibitor: 6; SUMO1 PPI mod: 0; DNMT1 block: 6; STEP block: -2; LMPTP block: -1

How did COc1ccc(OC)c(CCNC(=O)CCCC(=O)n2ncc3cc(C)ccc32)c1 do in these assays?
GRK2 aptamer HTS: 1; Scp-1 inhibitor: -9; SUMO1 PPI mod: -4; DNMT1 block: 0; STEP block: 16; LMPTP block: 2

What do the screens show for `COCCNC(=O)C1CCCN(Cc2ccc(C#N)cc2)CC1` (centres undefined)?
SUMO1 PPI mod: -11; DNMT1 block: 5; STEP block: 2; LMPTP block: -3

How did CCCCCCCCNS(=O)(=O)CCNCc1ccco1 do in these assays?
Scp-1 inhibitor: -2; SUMO1 PPI mod: 2; DNMT1 block: 3; STEP block: 1; LMPTP block: -1

How did Cc1sc2cc3c(c(C(=O)c4ccccc4)[n+]2c1C)-c1cccc2cccc-3c12 do in these assays?
GRK2 aptamer HTS: 35; Scp-1 inhibitor: 14

What do the screens show for `O=c1[nH]c(=S)[nH]c2c1C(c1ccc(Br)cc1)c1c([nH]c(=S)[nH]c1=O)O2`?
GRK2 aptamer HTS: 19; Scp-1 inhibitor: 97*; SUMO1 PPI mod: 115*; DNMT1 block: 67*; STEP block: 92*; LMPTP block: 68*

How did COc1ccc(S(=O)(=O)N2CCCCC2c2cc(C(=O)NCc3ccccc3)no2)cc1 (centres undefined) do in these assays?
SUMO1 PPI mod: 3; DNMT1 block: -1; STEP block: -2; LMPTP block: 2

What do the screens show for `COC(=O)c1c(Sc2ccccc2)c2ccccc2n1C`?
GRK2 aptamer HTS: 0; Scp-1 inhibitor: 61*; SUMO1 PPI mod: 3; DNMT1 block: 4; STEP block: -2; LMPTP block: 0

How did CCOC(=O)NC(NC(=O)OCC)C(=O)c1ccc(F)cc1 do in these assays?
GRK2 aptamer HTS: 1; Scp-1 inhibitor: 102*; SUMO1 PPI mod: -1; DNMT1 block: -5; STEP block: 0; LMPTP block: -2

How did O=C(NCc1cc(Cl)cc(Cl)c1)c1csc([C@@H]2O[C@H](CO)[C@H](O)[C@H](O)[C@H]2O)n1 do in these assays?
SUMO1 PPI mod: 0; DNMT1 block: 11; STEP block: -4; LMPTP block: 1

What do the screens show for `CCOc1ccc(NC2=CC(=O)C(=O)c3ccccc32)cc1`?
Scp-1 inhibitor: 57*; SUMO1 PPI mod: -19; DNMT1 block: 31; STEP block: 20; LMPTP block: 5

Results for C[C@@H]1Cn2cnc(C(=O)N[C@@H](C)c3ccccc3)c2C(=O)N1 ?
SUMO1 PPI mod: 6; DNMT1 block: 4; STEP block: -3; LMPTP block: -2

How did Nc1[nH]c(C(=O)c2ccccc2)c(-c2ccc(Br)cc2)c1C(=O)c1ccc(Br)cc1 do in these assays?
SUMO1 PPI mod: 7; LMPTP block: -1

Results for CCCN(CC(=O)Nc1ccccc1C)C(=O)C1CC(=O)N(c2ccc(C)cc2)C1 (centres undefined) ?
Scp-1 inhibitor: -3; SUMO1 PPI mod: 3; DNMT1 block: 3; STEP block: -1; LMPTP block: -1

What do the screens show for `Cc1noc(C)c1-c1ccc(C(=O)NCCN2CCOCC2)c2occc12`?
SUMO1 PPI mod: 2; DNMT1 block: 2; STEP block: -3; LMPTP block: -2

How did CC(C)NC(=O)C1(C)CN(S(C)(=O)=O)CC(=O)N1CCc1ccc(O)cc1 (centres undefined) do in these assays?
SUMO1 PPI mod: -3; LMPTP block: 0

What do the screens show for `O=C(NCc1ccccc1)C1=C[C@@H](c2ccc(Br)cc2)C[C@@H](OCCCCO)O1`?
Scp-1 inhibitor: -3; SUMO1 PPI mod: -9; DNMT1 block: -8; STEP block: -1; LMPTP block: 1

What do the screens show for `N#CC(C#N)=C1C=C2C=C(N3CCOCC3)CCC2CC1` (centres undefined)?
Scp-1 inhibitor: -4; SUMO1 PPI mod: -98; DNMT1 block: active; STEP block: -361; LMPTP block: 22

What do the screens show for `CC(=O)Nc1sc(C)c(C)c1C(=O)OC(C)C`?
GRK2 aptamer HTS: 0; Scp-1 inhibitor: -5; SUMO1 PPI mod: 0; DNMT1 block: -1; STEP block: 3; LMPTP block: -1

How did CN(C)c1ccc(C=c2c3ccccc3n3c2c2c([n+]3C)CCCC2)cc1 do in these assays?
Scp-1 inhibitor: 7; SUMO1 PPI mod: -87; DNMT1 block: 25; STEP block: 5; LMPTP block: 53*

Results for COc1ccc2oc(=Nc3ccc(C(=O)O)cc3)c(C(=O)NCc3ccco3)cc2c1 ?
GRK2 aptamer HTS: 1; Scp-1 inhibitor: -9; SUMO1 PPI mod: 65*; DNMT1 block: 4; STEP block: -3; LMPTP block: 1

How did Cc1ccc(-c2cc(C(=O)Nc3ccccn3)c3ccccc3n2)o1 do in these assays?
GRK2 aptamer HTS: 6; Scp-1 inhibitor: 58*; SUMO1 PPI mod: 1; DNMT1 block: 61*; STEP block: 7; LMPTP block: 7

Results for CCOc1ccc2c(ccc(/C=C/c3cc(C)c4cccnc4c3O)[n+]2C)c1 ?
Scp-1 inhibitor: 52*; SUMO1 PPI mod: -67; DNMT1 block: -21; STEP block: 9; LMPTP block: 76*

How did C=CCOc1ccccc1CN(C(=O)CCl)c1ccc2c(c1)OCO2 do in these assays?
GRK2 aptamer HTS: 1; Scp-1 inhibitor: -10; SUMO1 PPI mod: -2; DNMT1 block: 79*; STEP block: -1; LMPTP block: 0

What do the screens show for `CCN1CCN(Cc2ccc(NC(=O)c3ccc(C)c(/C=C/c4cnc(Nc5cc(N6CCNCC6)nc(C)n5)cn4)c3)cc2C(F)(F)F)CC1`?
GRK2 aptamer HTS: 0; Scp-1 inhibitor: -3; SUMO1 PPI mod: 87*; DNMT1 block: -38; STEP block: -9; LMPTP block: 1
